Laboratory results: ChEMBL document CHEMBL3596166, “Bisabolane-Type Sesquiterpenoids from the Whole Plant of Parasenecio rubescens” (J Nat Prod, 2015)

What was measured:
[1] = system: Staphylococcus aureus; experiment: Antibacterial activity against Staphylococcus aureus assessed as growth inhibition at 200 ug/ml after 24 hrs by paper disk diffusion method; assay type: functional; conditions: read-out: DIZ
Summary of the method: (§1)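 Paper disk diffusion. About 0.1 mL of sample at 200 μg/mL applied to a 6 mm paper disk, air-dried, then placed on the inoculated culture dish and incubated 24 h at 37 °C. Read-out is inhibitory zone diameter (IZD). Penicillin G disks served as control for S. aureus and streptomycin disks for E. coli. Run in duplicate.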

[2] = system: Escherichia coli; experiment: Antibacterial activity against Escherichia coli assessed as growth inhibition at 200 ug/ml after 24 hrs by paper disk diffusion method; assay type: functional; conditions: read-out: DIZ; summary of the method: as §1
[3] = system: B16; experiment: Cytotoxicity against mouse B16 cells assessed as inhibition of cell viability after 24 hrs by MTT assay; assay type: functional, cell-based; conditions: B16, 24 h
[4] = system: HepG2; experiment: Cytotoxicity against human HepG2 cells assessed as inhibition of cell viability after 24 hrs by MTT assay; assay type: functional, cell-based; conditions: HepG2, 24 h
[5] = system: MCF7; experiment: Cytotoxicity against human MCF7 cells assessed as inhibition of cell viability after 24 hrs by MTT assay; assay type: functional, cell-based; conditions: MCF7, 24 h

Compound	zone of inhibition at 200 µg/mL [1]	zone of inhibition at 200 µg/mL [2]	IC50 [3]	IC50 [4]	IC50 [5]
C=C(C)C(O)CC(OC(=O)/C(C)=C\C)C(=C)[C@H]1[C@H](O)[C@H](OC(=O)/C(C)=C\C)[C@@](C)(O)[C@H](O)[C@@H]1OC(=O)/C=C(\C)CC (some centres not stated)	9 mm	8 mm	39.7 µM	71.5 µM	78.9 µM
C=C(C(CC(O)C(C)(C)OC)OC(=O)/C(C)=C\C)[C@H]1[C@H](OC(=O)/C(C)=C\C)[C@H]2O[C@@]2(C)[C@@H](OC(=O)/C(C)=C\C)[C@H]1OC(C)=O (some centres not stated)	–	–	49.6 µM	96.6 µM	56.2 µM
C=C(C(CC(O)C(C)(C)O)OC(=O)/C(C)=C\C)[C@H]1[C@H](OC(=O)/C(C)=C\C)[C@H]2O[C@@]2(C)[C@@H](OC(=O)/C(C)=C\C)[C@H]1OC(C)=O (some centres not stated)	–	–	42.5 µM	40.8 µM	79.4 µM
C=C(C1CC(O)C(C)(C)O1)[C@H]1[C@H](OC(=O)/C(C)=C\C)[C@H]2O[C@@]2(C)[C@@H](OC(C)=O)[C@H]1OC(C)=O (some centres not stated)	8 mm	8 mm	–	–	–
COc1cccc2c1C(=O)c1c(O)c3c(c(O)c1C2=O)C[C@@](O)(C(=O)CO)C[C@@H]3O[C@H]1C[C@H](N)[C@H](O)[C@H](C)O1 [DOXORUBICIN]	–	–	17.7 µM	23.2 µM	–
CC1(C)S[C@@H]2[C@H](NC(=O)Cc3ccccc3)C(=O)N2[C@H]1C(=O)O [PENICILLIN G]	25 mm	–	–	–	–
CN[C@@H]1[C@H](O[C@H]2[C@H](O[C@H]3[C@H](O)[C@@H](O)[C@H](N=C(N)N)[C@@H](O)[C@@H]3N=C(N)N)O[C@@H](C)[C@]2(O)C=O)O[C@@H](CO)[C@H](O)[C@H]1O [STREPTOMYCIN]	–	18 mm	–	–	–
